Experimental data reported in ChEMBL document CHEMBL1133468, “New diarylmethylpiperazines as potent and selective nonpeptidic delta opioid receptor agonists with increased In vitro metabolic stability” (J Med Chem, 2000).

Tests used:
[1] = target: T1, Delta-type opioid receptor (Homo sapiens, UniProt P41143); assay: Binding affinity against human opioid receptor delta 1 using [125I]-[D-Ala2]-deltorphin II as radioligand
[2] = target: T1, Delta-type opioid receptor; assay: Agonist potency was measured using GTP gamma-[35S] binding assay
[3] = target: Kappa-type opioid receptor (Homo sapiens, UniProt P41145); assay: Binding affinity against cloned human Opioid receptor kappa 1 using [125I]-D-Pro10-dynorphin A[1-11] as radioligand
Mu-type opioid receptor = Mu-type opioid receptor (Homo sapiens, UniProt P35372); assay: Binding affinity against cloned human Opioid receptor mu 1 using [125I]FK33824 as radioligand
[4] = Maximal efficacy (Emax value); format: functional
Outline: (§1)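 GTPγ35S binding on P2 membranes of HEK-293S cells stably expressing human δ receptor (9.7 pmol/mg protein). Filtration after 1 h. Stimulated binding set with 3 µM SNC-80. %Emax from 3-parameter logistic fit.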

[5] = Metabolic stability at a concentration of 10 uM in rat liver microsomes after 1 hr incubation; format: ADME
Outline: (§2)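 Substrate at 10 or 100 µM final (1% DMSO) with rat liver microsomes (0.4 mg/mL protein), 1 mM NADPH, 100 mM phosphate pH 7.4, 37 °C with gentle shaking, in duplicate. Reaction started by NADPH and stopped at 0 and 60 min with ice-cold acetonitrile. After centrifugation, supernatant analysed by LC-MS for % parent remaining. Controls omitted microsomes or NADPH.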

[6] = Metabolic stability at a concentration of 100 uM in rat liver microsomes after 1 hr incubation; format: ADME; outline: as §2
[7] = Emax value was determined; outline: as §1

Mu-type opioid receptor, sequence (P35372 whole entry): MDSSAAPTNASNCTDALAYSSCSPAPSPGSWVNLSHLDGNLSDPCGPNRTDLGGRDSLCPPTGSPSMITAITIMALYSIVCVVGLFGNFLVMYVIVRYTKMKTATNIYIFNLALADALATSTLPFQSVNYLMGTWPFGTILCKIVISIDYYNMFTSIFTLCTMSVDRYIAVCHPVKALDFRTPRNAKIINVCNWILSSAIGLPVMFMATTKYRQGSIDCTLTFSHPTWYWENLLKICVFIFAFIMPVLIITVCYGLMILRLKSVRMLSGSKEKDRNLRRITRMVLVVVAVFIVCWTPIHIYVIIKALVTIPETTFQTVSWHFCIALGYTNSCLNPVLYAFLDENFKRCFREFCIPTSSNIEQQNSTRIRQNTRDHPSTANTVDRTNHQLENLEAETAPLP
T1 sequence (P41143 whole entry): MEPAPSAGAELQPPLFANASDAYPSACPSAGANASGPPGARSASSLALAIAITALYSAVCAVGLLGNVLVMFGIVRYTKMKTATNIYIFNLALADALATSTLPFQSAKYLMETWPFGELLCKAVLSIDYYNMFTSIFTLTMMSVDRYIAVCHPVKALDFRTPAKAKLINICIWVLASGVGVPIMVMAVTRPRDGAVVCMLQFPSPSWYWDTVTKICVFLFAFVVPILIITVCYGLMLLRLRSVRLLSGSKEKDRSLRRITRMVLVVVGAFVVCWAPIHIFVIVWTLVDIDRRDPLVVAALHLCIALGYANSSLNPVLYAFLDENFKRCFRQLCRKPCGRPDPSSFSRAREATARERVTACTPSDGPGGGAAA
Kappa-type opioid receptor, sequence (P41145 whole entry): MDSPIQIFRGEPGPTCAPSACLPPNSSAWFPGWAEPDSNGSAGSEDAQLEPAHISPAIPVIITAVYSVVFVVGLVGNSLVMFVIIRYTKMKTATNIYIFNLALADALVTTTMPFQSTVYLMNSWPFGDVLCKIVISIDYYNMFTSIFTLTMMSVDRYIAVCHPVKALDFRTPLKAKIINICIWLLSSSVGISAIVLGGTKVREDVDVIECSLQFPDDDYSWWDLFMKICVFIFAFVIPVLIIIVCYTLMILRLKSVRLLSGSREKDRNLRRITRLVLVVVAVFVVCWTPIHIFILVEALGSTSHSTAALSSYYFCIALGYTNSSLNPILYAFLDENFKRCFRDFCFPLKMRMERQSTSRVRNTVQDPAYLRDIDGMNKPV

Compound | IC50 [1] [nM] | EC50 [2] [nM] | IC50 [3] [nM] | IC50 (Mu-type opioid receptor) [nM] | Emax [4] [%] | remaining at 1 h, 10 µM [5] [%] | remaining at 1 h, 100 µM [6] [%] | Emax [7] [%]
CC(C)(O)c1ccc(C(c2ccccc2)N2CCNCC2)cc1 (centres undefined) | 406 | – | – | – | – | – | – | –
CCN(CC)C(=O)c1ccc(C(c2ccc3cc[nH]c3c2)N2CCNCC2)cc1 (centres undefined) | 6.81 | 44.9 | 3970 | 2220 | 105 | – | – | –
CCN(CC)C(=O)c1ccc(C(c2cccc(F)c2)N2CCNCC2)cc1 (centres undefined) | 4.5 | 53.3 | > 10000 | 5650 | 97 | – | – | –
CCN(CC)C(=O)c1ccc(C(c2cccc3cccnc23)N2CCNCC2)cc1 (centres undefined) | 0.51 | 3.6 | 7020 | 632 | 104 | 52 | 83 | –
CCN(CC)C(=O)c1ccc(C(c2ccccc2)N2CCCNCC2)cc1 (centres undefined) | 19.6 | 303 | 4530 | 2290 | 96 | – | – | –
CCN(CC)C(=O)c1ccc(C(c2ccccc2)N(C)CCNC)cc1 (centres undefined) | 91.6 | – | > 10000 | 6970 | – | – | – | –
CCN(CC)C(=O)c1ccc(C(c2cccc3c2OC(C)(C)C3)N2CCNCC2)cc1 (centres undefined) | 1.15 | 7.1 | > 7600 | 785 | 101 | 43 | 93 | –
O=C(O)c1ccc(C(c2ccccc2)N2CCNCC2)cc1 (centres undefined) | 410 | – | – | – | – | – | – | –
CCN(CC)C(=O)c1ccc(C(c2ccc(OC)cc2)N2CCNCC2)cc1 (centres undefined) | 8.13 | 187 | > 10000 | 4540 | 90 | – | – | –
CCN(CC)Cc1ccc(C(c2ccccc2)N2CCNCC2)cc1 (centres undefined) | 555 | – | – | – | – | – | – | –
CN1CCc2cc(-c3ccc(C(c4ccccc4)N4CCNCC4)cc3)ccc2C1=O (centres undefined) | 1650 | – | – | – | – | – | – | –
CCNC(=O)c1ccc(C(c2ccccc2)N2CCNCC2)cc1 (centres undefined) | 175 | – | – | – | – | – | – | –
CCN(CC)C(=O)c1ccc(C(c2cccc3cnccc23)N2CCNCC2)cc1 (centres undefined) | 4.11 | 54.6 | > 10000 | 1480 | 106 | – | – | –
COC(=O)c1ccc(C(c2ccccc2)N2CCNCC2)cc1 (centres undefined) | 307 | – | – | – | – | – | – | –
c1ccc(C(c2ccc(-c3nnn[nH]3)cc2)N2CCNCC2)cc1 (centres undefined) | 250 | – | – | – | – | – | – | –
CCN(CC)C(=O)c1ccc(C(c2ccccc2)N2CCCCC2)cc1 (centres undefined) | 2230 | – | – | – | – | – | – | –
CCN(CC)C(=O)c1ccc(C(c2ccccc2)C2CCNCC2)cc1 (centres undefined) | – | – | > 10000 | > 10000 | 97 | – | – | –
CCN(CC)C(=O)c1ccc(C(c2ccccc2)N2CCN(CC3CC3)CC2)cc1 (centres undefined) | 35.3 | – | > 5600 | 2400 | – | – | – | –
C=CCN1C[C@H](C)N([C@H](c2ccc(C(=O)N(CC)CC)cc2)c2cccc(OC)c2)C[C@H]1C | – | – | – | – | 100 | – | – | –
C=CCN1CCN(C(c2ccccc2)c2ccc(C(=O)N(CC)CC)cc2)CC1 (centres undefined) | 15.9 | 33 | 7570 | 5060 | 109 | – | – | –
CCN(CC)C(=O)c1ccc(C(c2cccc(OC)c2)N2CCNCC2)cc1 (centres undefined) | 24.8 | 42 | > 10000 | 5290 | 109 | – | – | –
CCN(CC)C(=O)c1ccc(C(c2ccc3cccnc3c2)N2CCNCC2)cc1 (centres undefined) | 1.1 | 6.86 | 3160 | 1020 | – | – | – | 100

Compound | IC50 [1] [nM] | EC50 [2] [nM] | IC50 [3] [nM] | IC50 (Mu-type opioid receptor) [nM] | Emax [4] [%] | remaining at 1 h, 10 µM [5] [%] | remaining at 1 h, 100 µM [6] [%] | Emax [7] [%]
CCN(CC)C(=O)c1ccc(C(c2ccc(Cl)cc2)N2CCNCC2)cc1 (centres undefined) | 19.3 | 113 | > 10000 | 5330 | 107 | – | – | –
CCN(CC)C(=O)c1ccc(C(c2cccc(OC)c2)N2CC(C)(C)NCC2C)cc1 (centres undefined) | 8.44 | 10.4 | > 10000 | 620 | 100 | – | – | –
CCN(CC)C(=O)c1ccc(C(c2ccc(C)cc2)N2CCNCC2)cc1 (centres undefined) | 8.42 | 78.1 | > 10000 | 7090 | 84 | – | – | –
CCN(CC)C(=O)c1ccc(C(c2cccc3ccccc23)N2CCNCC2)cc1 (centres undefined) | 2.36 | 18 | 4910 | 777 | 99 | – | – | –
CCN(CC)C(=O)c1ccc(C(c2ccc3ncccc3c2)N2CCNCC2)cc1 (centres undefined) | 61.6 | – | – | – | – | – | – | –
CCN(CC)C(=O)c1ccc(C(c2ccc3ccccc3c2)N2CCNCC2)cc1 (centres undefined) | 7.63 | 50 | > 10000 | 2680 | 110 | – | – | –
CN(C)C(=O)c1ccc(C(c2ccccc2)N2CCNCC2)cc1 (centres undefined) | 60.4 | – | – | – | – | – | – | –
CCN(CC)C(=O)c1ccc(C(c2ccccc2)N2CCN(C)CC2)cc1 (centres undefined) | 40.4 | 211 | 6970 | > 10000 | 58 | – | – | –
CCN(CC)C(=O)c1ccc(C(c2ccccc2)N2CCNCC2)cc1 (centres undefined) | – | – | – | – | 104 | 60 | 89 | –
CCN(CC)S(=O)(=O)c1ccc(C(c2ccccc2)N2CCNCC2)cc1 (centres undefined) | 37.9 | 635 | – | – | 110 | – | – | –
CCN(CC)C(=O)c1ccc(C(c2cccc(OC)c2)N2CC(C)NCC2(C)C)cc1 (centres undefined) | 53.3 | 273 | > 10000 | 284 | 94 | – | – | –
CCCCN1CCN(C(c2ccccc2)c2ccc(C(=O)N(CC)CC)cc2)CC1 (centres undefined) | 28.6 | – | > 10000 | 486 | – | – | – | –
CCN(CC)C(=O)c1ccc(C(c2ccnc3ccccc23)N2CCNCC2)cc1 (centres undefined) | 132 | – | – | – | – | – | – | –
NC(=O)c1ccc(C(c2ccccc2)N2CCNCC2)cc1 (centres undefined) | 509 | – | – | – | – | – | – | –
CC(=O)c1ccc(C(c2ccccc2)N2CCNCC2)cc1 (centres undefined) | 1050 | – | – | – | – | – | – | –
C=CCN1C[C@H](C)N([C@H](c2ccc(C(=O)N(CC)CC)cc2)c2cccc(O)c2)C[C@H]1C | – | 0.12 | 20 | 2.1 | 98 | 4 | 59 | –
CCC(CC)C(=O)c1ccc(C(c2ccccc2)N2CCNCC2)cc1 (centres undefined) | 100 | – | – | – | – | – | – | –
CCN(CC)C(=O)c1ccc(C(c2ccccc2)N2CCN(C(C)=O)CC2)cc1 (centres undefined) | > 2000 | – | – | – | – | – | – | –
CCN(CC)C(=O)c1ccc(C(C2CCCCC2)N2CCNCC2)cc1 (centres undefined) | 98.4 | – | 724 | 185 | – | – | – | –
CCN(CC)C(=O)c1ccc(C(c2ccccc2)N2CCOCC2)cc1 (centres undefined) | > 10000 | – | – | – | – | – | – | –
N#Cc1ccc(C(c2ccccc2)N2CCNCC2)cc1 (centres undefined) | 1290 | – | – | – | – | – | – | –
